Experimental data taken from ChEMBL document CHEMBL4622973, “Discovery of Potent Small-Molecule SIRT6 Activators: Structure-Activity Relationship and Anti-Pancreatic Ductal Adenocarcinoma Activity” (J Med Chem, 2020).

System: PANC-1
Experiment: Antitumor activity against human PANC1 cells xenografted in BALB/c nude mouse assessed as slowing of tumor growth at 100 to 150 mg/kg/day, po for 30 days
Format: functional, organism-based
Method in brief: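 Female BALB/c nude mice, 6-8 weeks old, injected subcutaneously in the right flank with 5×10^6–1×10^7 PANC-1 cells. At 130-150 mm³, mice randomized into 4 groups (n = 6) and dosed orally once daily for 30 days against vehicle. Tumor volume followed over time. Inhibition rate assessed against control.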

`O=C(NC(c1ccccc1)c1ccccc1)c1cc(-c2cc3ccccc3o2)nc2ccccc12` was tested, and the Activity was “Dose-dependent effect”.
